17 molecules from ChEMBL document CHEMBL3232963, “Discovery of a potent and selective α3β4 nicotinic acetylcholine receptor antagonist from an α-conotoxin synthetic combinatorial library” (J Med Chem, 2014) can be followed below.

The term inhibition denotes the relative decrease from the control value, in per cent.

Structures are written as SMILES. Numbered stars: 1 amine (or outer) side, 2 acyl side, 3 side chain; on linkers, the order of the positions; unused ones are H or OH. Bridge positions count the residues as written; N and C are the ends. Square brackets hold non-standard residues; d marks the D form. Peptide text beside a SMILES is read from it. X1 = O=C([C@H](CC1C=Nc2ccccc21)N[*:1])[*:2]; Nle = CCCC[C@H](N)C(=O)O; Nva = CCC[C@H](N)C(=O)O; Abu = CC[C@H](N)C(=O)O

For this test, the target named is Neuronal acetylcholine receptor; alpha3/beta4 (Rattus norvegicus) (UniProt P04757+P12392). Description: Antagonist activity at rat alpha3beta4 nAChR expressed in HEK293 cells assessed as inhibition of epibatadine-induced effect at 10 uM after 30 mins by fluorescent membrane potential assay relative to mecamylamine. It counts as cell-based. The gist of the method: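 Rat α3β4 nAChR stably expressed in HEK293 cells; crude, SPE-desalted individual peptides tested at 10 μM in HBSS with membrane potential blue dye, 30 min at 37 °C. Fluorescence change read after epibatidine (0.1 μM). Percent inhibition set against 10 μM mecamylamine taken as 100%.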
Consider `CCCC[C@@H]1NC(=O)[C@H](CC2C=Nc3ccccc32)NC(=O)[C@H](Cc2ccccc2)NC(=O)[C@@H]2CSSC[C@H](NC(=O)CN)C(=O)N[C@@H](CSSC[C@@H](C(=O)O)NC(=O)[C@@H]3CCCN3C1=O)C(=O)N[C@@H](CO)C(=O)N[C@@H](CCCC)C(=O)N1CCC[C@H]1C(=O)N[C@@H](CC)C(=O)N2` (some centres not stated) (H-GCCS[Nle]P[Abu]CF[X1][Nle]PC-OH; disulfide 2-8, 3-13), for which the inhibition stood at 22.1%.
For `CCCC[C@@H]1NC(=O)[C@H](Cc2c[nH]c3ccccc23)NC(=O)[C@H](Cc2ccccc2)NC(=O)[C@@H]2CSSC[C@H](NC(=O)CN)C(=O)N[C@@H](CSSC[C@@H](C(=O)O)NC(=O)[C@@H]3CCCN3C1=O)C(=O)N[C@@H](CO)C(=O)N[C@@H](Cc1cnc[nH]1)C(=O)N1CCC[C@H]1C(=O)N1CCC[C@H]1C(=O)N2` (H-GCCSHPPCFW[Nle]PC-OH; disulfide 2-8, 3-13), the inhibition turned out to be 15.3%.
For the molecule `CCC[C@@H]1NC(=O)[C@H](Cc2c[nH]c3ccccc23)NC(=O)[C@H]([C@H](C)CC)NC(=O)[C@@H]2CSSC[C@H](NC(=O)CN)C(=O)N[C@@H](CSSC[C@@H](C(=O)O)NC(=O)[C@@H]3CCCN3C1=O)C(=O)N[C@@H](CO)C(=O)N[C@@H](Cc1cnc[nH]1)C(=O)N1CCC[C@H]1C(=O)N[C@@H](CC)C(=O)N2`, the inhibition was found to be 38.7%.
For `CCCC[C@@H]1NC(=O)[C@H](CO)NC(=O)[C@@H]2CSSC[C@@H](C(=O)O)NC(=O)[C@@H]3CCCN3C(=O)[C@H](CCC)NC(=O)[C@H](CC)NC(=O)[C@H](Cc3ccccc3)NC(=O)[C@H](CSSC[C@H](NC(=O)CN)C(=O)N2)NC(=O)[C@H](CC)NC(=O)[C@@H]2CCCN2C1=O` (H-GCCS[Nle]P[Abu]CF[Abu][Nva]PC-OH; disulfide 2-8, 3-13), the inhibition was determined as 40.3%.
Regarding `CCCC[C@@H]1NC(=O)[C@H](CC)NC(=O)[C@H]([C@H](C)CC)NC(=O)[C@@H]2CSSC[C@H](NC(=O)CN)C(=O)N[C@@H](CSSC[C@@H](C(=O)O)NC(=O)[C@H](Cc3ccc(O)cc3)NC1=O)C(=O)N[C@@H](CO)C(=O)N[C@@H](Cc1cnc[nH]1)C(=O)N1CCC[C@H]1C(=O)N1CCC[C@H]1C(=O)N2`, the inhibition worked out at 67.2%.
On to `CCC[C@@H]1NC(=O)[C@H](Cc2c[nH]c3ccccc23)NC(=O)[C@H](Cc2ccccc2)NC(=O)[C@@H]2CSSC[C@H](NC(=O)CN)C(=O)N[C@@H](CSSC[C@@H](C(=O)O)NC(=O)[C@H](Cc3ccc(O)cc3)NC1=O)C(=O)N[C@@H](CO)C(=O)N[C@@H](Cc1cnc[nH]1)C(=O)N1CCC[C@H]1C(=O)N1CCC[C@H]1C(=O)N2` (H-GCCSHPPCFW[Nva]YC-OH; disulfide 2-8, 3-13), for which the inhibition was 47.8%.
In the case of `CCCC[C@@H]1NC(=O)[C@H](CC)NC(=O)[C@H]([C@H](C)CC)NC(=O)[C@@H]2CSSC[C@H](NC(=O)CN)C(=O)N[C@@H](CSSC[C@@H](C(=O)O)NC(=O)[C@H](Cc3ccc(O)cc3)NC1=O)C(=O)N[C@@H](CO)C(=O)N[C@@H](CCCC)C(=O)N1CCC[C@H]1C(=O)N1CCC[C@H]1C(=O)N2` it was 63.8%; in that of `CCC[C@@H]1NC(=O)[C@H](Cc2c[nH]c3ccccc23)NC(=O)[C@H]([C@H](C)CC)NC(=O)[C@@H]2CSSC[C@H](NC(=O)CN)C(=O)N[C@@H](CSSC[C@@H](C(=O)O)NC(=O)[C@@H]3CCCN3C1=O)C(=O)N[C@@H](CO)C(=O)N[C@@H](Cc1cnc[nH]1)C(=O)N1CCC[C@H]1C(=O)N1CCC[C@H]1C(=O)N2`, 44.8%.
Regarding `CCCC[C@@H]1NC(=O)[C@H](CO)NC(=O)[C@@H]2CSSC[C@@H](C(=O)O)NC(=O)[C@H](Cc3ccc(O)cc3)NC(=O)[C@H](CCC)NC(=O)[C@H](Cc3c[nH]c4ccccc34)NC(=O)[C@H](Cc3ccccc3)NC(=O)[C@H](CSSC[C@H](NC(=O)CN)C(=O)N2)NC(=O)[C@@H]2CCCN2C(=O)[C@@H]2CCCN2C1=O` (H-GCCS[Nle]PPCFW[Nva]YC-OH; disulfide 2-8, 3-13), the inhibition stood at 61.6%.
For the molecule `CCC[C@@H]1NC(=O)[C@H](CC)NC(=O)[C@H](Cc2ccccc2)NC(=O)[C@@H]2CSSC[C@H](NC(=O)CN)C(=O)N[C@@H](CSSC[C@@H](C(=O)O)NC(=O)[C@@H]3CCCN3C1=O)C(=O)N[C@@H](CO)C(=O)N[C@@H](Cc1cnc[nH]1)C(=O)N1CCC[C@H]1C(=O)N1CCC[C@H]1C(=O)N2` (H-GCCSHPPCF[Abu][Nva]PC-OH; disulfide 2-8, 3-13), the inhibition stood at 36%.
The figure for `CCCC[C@@H]1NC(=O)[C@H](CC2C=Nc3ccccc32)NC(=O)[C@H](Cc2ccccc2)NC(=O)[C@@H]2CSSC[C@H](NC(=O)CN)C(=O)N[C@@H](CSSC[C@@H](C(=O)O)NC(=O)[C@@H]3CCCN3C1=O)C(=O)N[C@@H](CO)C(=O)N[C@@H](Cc1cnc[nH]1)C(=O)N1CCC[C@H]1C(=O)N[C@@H](CC)C(=O)N2` (some centres not stated) (H-GCCSHP[Abu]CF[X1][Nle]PC-OH; disulfide 2-8, 3-13) is 22.3%.
Consider `CCCC[C@@H]1NC(=O)[C@H](CO)NC(=O)[C@@H]2CSSC[C@@H](C(=O)O)NC(=O)[C@@H]3CCCN3C(=O)[C@H](CCC)NC(=O)[C@H](Cc3c[nH]c4ccccc34)NC(=O)[C@H]([C@H](C)CC)NC(=O)[C@H](CSSC[C@H](NC(=O)CN)C(=O)N2)NC(=O)[C@H](CC)NC(=O)[C@@H]2CCCN2C1=O`, for which the inhibition is 44.8%.
On to `CCCC[C@@H]1NC(=O)[C@H](Cc2c[nH]c3ccccc23)NC(=O)[C@H]([C@H](C)CC)NC(=O)[C@@H]2CSSC[C@H](NC(=O)CN)C(=O)N[C@@H](CSSC[C@@H](C(=O)O)NC(=O)[C@H](Cc3ccc(O)cc3)NC1=O)C(=O)N[C@@H](CO)C(=O)N[C@@H](CCCC)C(=O)N1CCC[C@H]1C(=O)N[C@@H](CC)C(=O)N2`, for which the inhibition amounted to 68.6%.
The figure for `CCCC[C@@H]1NC(=O)[C@H](CO)NC(=O)[C@@H]2CSSC[C@@H](C(=O)O)NC(=O)[C@H](Cc3ccc(O)cc3)NC(=O)[C@H](CCC)NC(=O)[C@H](CC)NC(=O)[C@H]([C@H](C)CC)NC(=O)[C@H](CSSC[C@H](NC(=O)CN)C(=O)N2)NC(=O)[C@@H]2CCCN2C(=O)[C@@H]2CCCN2C1=O` is 50.9%.
Take `CCC[C@@H]1NC(=O)[C@H](CC)NC(=O)[C@H](Cc2ccccc2)NC(=O)[C@@H]2CSSC[C@H](NC(=O)CN)C(=O)N[C@@H](CSSC[C@@H](C(=O)O)NC(=O)[C@@H]3CCCN3C1=O)C(=O)N[C@@H](CO)C(=O)N[C@@H](Cc1cnc[nH]1)C(=O)N1CCC[C@H]1C(=O)N[C@@H](CC)C(=O)N2` (H-GCCSHP[Abu]CF[Abu][Nva]PC-OH; disulfide 2-8, 3-13): the inhibition was 47%.
Regarding `CCCC[C@@H]1NC(=O)[C@H](Cc2c[nH]c3ccccc23)NC(=O)[C@H]([C@H](C)CC)NC(=O)[C@@H]2CSSC[C@H](NC(=O)CN)C(=O)N[C@@H](CSSC[C@@H](C(=O)O)NC(=O)[C@H](Cc3ccc(O)cc3)NC1=O)C(=O)N[C@@H](CO)C(=O)N[C@@H](CCCC)C(=O)N1CCC[C@H]1C(=O)N1CCC[C@H]1C(=O)N2`, the inhibition was 51.8%.
The figure for `CCCC[C@@H]1NC(=O)[C@H](Cc2c[nH]c3ccccc23)NC(=O)[C@H](Cc2ccccc2)NC(=O)[C@@H]2CSSC[C@H](NC(=O)CN)C(=O)N[C@@H](CSSC[C@@H](C(=O)O)NC(=O)[C@H](Cc3ccc(O)cc3)NC1=O)C(=O)N[C@@H](CO)C(=O)N[C@@H](CCCC)C(=O)N1CCC[C@H]1C(=O)N1CCC[C@H]1C(=O)N2` (H-GCCS[Nle]PPCFW[Nle]YC-OH; disulfide 2-8, 3-13) is 60.2%.
